Compounds with a hit are over-represented: about 2.9% of the library has one in this group of screens.
Efflux pump inh = blocks antifungal efflux pumps in multiplex yeast assay | inhibition, % at 10 µM | AID 485275 | S. cerevisiae Candida pump triplex, Nile Red efflux | 330,000 compounds, 0.44% hits;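 active = plate passing quality check with inhibition over a set limit, or well fluorescence over plate mean plus 4 SD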;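 note: Nile Red retained in pooled yeast measured as flow cytometry median fluorescence; 0% = buffer negative control and 100% = Enniatin B positive control; higher means more Nile Red kept so more efflux inhibition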
MC4R antag cAMP = blocks human MC4R cAMP signaling; MC4R-expressing cells, MTII-stimulated cAMP, LANCE TR-FRET; inhibition, % at 6.5 µM; AID 540295; P32245; 360,000 compounds, 0.48% hits;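 active = inhibition above its plate's cutoff, the mean of tested wells on that plate plus 3 SD, cut at about 29% in these data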;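 note: 0% = Melanotan II alone and 100% = Melanotan II plus saturating MCL0020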
Target sequence (P32245 whole entry, looked up): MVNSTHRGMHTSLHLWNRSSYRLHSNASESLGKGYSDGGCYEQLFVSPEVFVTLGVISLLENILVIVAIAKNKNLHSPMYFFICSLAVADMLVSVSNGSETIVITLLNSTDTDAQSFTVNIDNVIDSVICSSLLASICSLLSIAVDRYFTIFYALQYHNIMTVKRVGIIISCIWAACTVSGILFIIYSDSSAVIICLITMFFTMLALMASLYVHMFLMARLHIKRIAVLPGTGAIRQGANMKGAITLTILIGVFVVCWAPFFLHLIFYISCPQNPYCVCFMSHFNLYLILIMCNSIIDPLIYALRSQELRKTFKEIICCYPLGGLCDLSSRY
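System: U2OS cells stably expressing human melanocortin 4 receptor (MC4R). Reagent: Melanotan II challenge after compound preincubation. Doses: 6.5 µM. Times: 30-min compound, 1-h challenge, 1-h detection, room temperature. Measured by: TR-FRET with Eu-cAMP and labeled anti-cAMP, 671 nm. Replicates: singlicate.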
H9c2 TAG inh = triacylglycerol accumulation inhibition; H9c2 cells, Nile Red lipid (TAG) fluorescence; cells loaded with 200 µM oleic acid; inhibition, % at 12.5 µM; 230,000 compounds, 0.66% hits;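 active = pattern-corrected inhibition of lipid staining of at least 50% with the nuclear-stain viability signal not falling by more than 50%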;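 note: 0% = DMSO wells and 100% = triacsin C control wells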
GalR3 antag = blocks the human galanin receptor 3 | 360,000 compounds, 0.44% hits | HEK293 GalR3-CNG cAMP membrane potential fluorescence; galR3 body fused to GalR1 C-terminus | AID 651719 | O60755 | inhibition, % at 3 µM;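 active = inhibition above the screen-wide average plus 3 SD, cut at about 13% in these data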;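 note: forskolin and galanin both at EC90 stimulate the cells; cAMP rise reported by CNG channel membrane potential dye signal; 0% = forskolin plus galanin with DMSO and 100% = forskolin alone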
Target sequence (O60755 1-299 limits assumed): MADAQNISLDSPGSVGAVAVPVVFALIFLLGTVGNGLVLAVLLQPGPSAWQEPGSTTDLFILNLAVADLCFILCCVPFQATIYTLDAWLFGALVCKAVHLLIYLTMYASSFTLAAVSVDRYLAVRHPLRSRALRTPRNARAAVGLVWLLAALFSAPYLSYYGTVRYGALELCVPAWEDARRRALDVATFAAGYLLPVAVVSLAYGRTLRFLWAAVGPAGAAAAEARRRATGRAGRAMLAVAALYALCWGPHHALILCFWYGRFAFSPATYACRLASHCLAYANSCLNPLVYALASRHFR
Calb FLC = C. albicans growth modulation with fluconazole; 300,000 compounds, 0.57% hits; AID 1979; C. albicans CaCi-2 (fluconazole-resistant clinical isolate) + fluconazole, Alamar Blue growth, 48 h; growth inhibition, % (test concentration not listed);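 active = growth inhibition above about 58% in most replicates, limit read from the data, passing the limit was not always enough; inconclusive = exactly half the replicates above a set limit; inactive = most replicates below a set limit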;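 note: all wells also contain fluconazole at 8 µg/ml as a sub-toxic cotreatment; 0% = median of DMSO wells and 100% = median of geldanamycin control wells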
MC4R barr agon = human MC4R agonism via beta-arrestin; P32245; 360,000 compounds, 0.98% hits; activation, % at 8.9 µM; U2OS MC4R beta-arrestin complementation, luminescence; percent of melanotan II response, DMSO zero; AID 540308;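 active = activation above a per-plate cutoff, the mean activation of sample wells on that plate plus 3 SD, cut at about 8% in these data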
GalR3 antag conf = GalR3 (human) antagonism, confirmation; AID 652245; shares compounds with GalR3 antag; HEK293 GalR3 CNG cAMP biosensor, membrane potential fluorescence; galR3 fused to GalR1 carboxy tail; challenged with forskolin and galanin at EC90; inhibition, % at 3 µM; 1,600 compounds, 59% hits;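 active = inhibition above the primary screen's cutoff, the mean inhibition of all screened compounds plus 3 SD, cut at about 13% in these data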;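 note: 0% = forskolin plus galanin and 100% = forskolin alone with DMSO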
CNG parental = acts as nonspecific agonist in parental HEK-CNG cells; shares compounds with GalR3 antag; HEK293-CNG parental cells, cAMP membrane potential fluorescence; normalised: DMSO wells 0%, forskolin wells 100%; activation, % at 3 µM; 1,600 compounds, 10% hits; in the data active = activation above about 1.3%
* hit, by the source's call; u = inconclusive; x = not tested or not shown.

SMILES | Efflux pump inh | MC4R antag cAMP | H9c2 TAG inh | GalR3 antag | Calb FLC | MC4R barr agon | GalR3 antag conf | CNG parental
Cc1ccc(Cn2ncc3c(N4CCN(Cc5ccc(Cl)cc5)CC4)ncnc32)cc1 | 0 | 11 | -1 | 53* | 18 | -2 | 69* | 1
COCCN(Cc1cccs1)S(=O)(=O)c1ccc(-c2ccc(=O)[nH]n2)s1 | 0 | 4 | x | 26* | -2 | 0 | 28* | 0
Cc1cc(-c2cn3ccccc3n2)c(C)n1-c1ccccc1 | 0 | 0 | -2 | 13* | 1 | -1 | 4 | 0
CCOC(=O)CCN(c1ccccc1)S(=O)(=O)c1ccc(-c2ccc(=O)[nH]n2)s1 | 0 | 2 | x | 33* | -10 | 1 | 57* | 0
Cc1ccccc1NC(=O)CSc1nc(N)c2c3c(sc2n1)CSC(C)(C)C3 | 0 | 21 | x | 21* | 29 | 2 | 39* | 0
COc1ccc(-c2oc3ccccc3c(=O)c2OC(C)=O)cc1 | 0 | -4 | 6 | -4 | 45 | -2 | x | x
Cc1cccc(NC2=C(Cl)C(=O)OC2OC(C)C)c1 (stereo not given) | 0 | -3 | -5 | 14* | -10 | -1 | 6 | 0
O=S(=O)(Nc1ccccc1-c1ccccc1)c1ccccc1 | x | 3 | -19 | -8 | x | -2 | x | x
COc1ccc(-c2noc(CCCCC(=O)N3CCN(c4cc(C)ccc4C)CC3)n2)cc1 | 0 | 2 | -26 | 97* | x | 1 | 105* | -1
COc1ccc([N+](=O)[O-])c(O)c1C(C)=O | x | -2 | -1 | -4 | x | -1 | x | x
COc1ccc(-c2nc(C#N)c(NCc3ccc(F)cc3)o2)cc1OC | 0 | -10 | x | 13* | 12 | -2 | 25* | 0
CC1CCN(CCCNC(=O)c2cn(C)c3ccc(S(=O)(=O)N4CCCC4)cc3c2=O)CC1 | 0 | 2 | x | 15* | u | -1 | 8 | 0
CN(CCOc1ccc(Cl)cc1)C(=O)c1cccc(S(=O)(=O)N2CCN(Cc3ccccc3)CC2)c1 | x | 12 | -17 | 31* | x | 0 | 84* | 1
O=S(=O)(NC(CO)Cc1ccccc1)c1ccc(Br)cc1F (stereo not given) | x | 0 | -7 | -5 | x | 0 | x | x
O=C(Oc1ccc(/C=N/NC(=O)c2ccccn2)cc1)c1cccc(Br)c1 | 0 | -3 | 2 | 5 | u | -3 | x | x
COc1cc2c(cc1OC)-c1cc(Nc3ccc(C)cc3)nc(=O)n1CC2 | 0 | -21 | x | 45* | -8 | -1 | 59* | 0
CC(C)(C)c1ccc(C(=O)Nc2ccc(CN3CCS(=O)(=O)CC3)cc2)cc1 | 0 | -1 | -3 | 34* | 9 | -1 | 103* | 0
Nc1cc(=O)[nH]c(=O)n1-c1cccc(F)c1 | 0 | 16 | x | 27* | 14 | 0 | 6 | 0
OCC[C@@H]1C[C@@H](O)[C@H](O)[C@]2(CCc3ccccc3O2)O1 | 0 | 3 | 4 | x | 7 | 0 | 18* | 0
O=C(O)C(Cc1c[nH]c2ccccc12)NS(=O)(=O)c1ccccc1 (stereo not given) | 0 | 6 | -3 | -3 | 2 | 0 | x | x
Clc1cccc(CN2CCc3c([nH]c4ccccc34)C2)c1 | 0 | 6 | x | -4 | 0 | 0 | x | x
Nc1nc(-c2ccccc2)c(N=Nc2cccc3ccccc23)s1 | 0 | 3 | x | -9 | 14 | -5 | x | x
NS(=O)(=O)c1ccc(CCNc2ccn3nc(-c4cccc(C(F)(F)F)c4)cc3n2)cc1 | x | 22 | 12 | -2 | x | 7 | x | x
COC(=O)c1ccc(NC(=O)c2ccc(CN3CCOCC3)cc2)cc1 | 0 | -6 | x | 92* | 28 | -1 | 4 | 0
O=C(NCc1ccc(Cl)cc1)C(=O)c1cn(CC(=O)N2CCOCC2)c2ccccc12 | 0 | -2 | x | 19* | -1 | -3 | 4 | 0
SMILES | Efflux pump inh | MC4R antag cAMP | H9c2 TAG inh | GalR3 antag | Calb FLC | MC4R barr agon | GalR3 antag conf | CNG parental
O=C(c1cc(COc2cccc3cnccc23)on1)N1CCCC(CCCO)C1 (stereo not given) | 0 | 14 | -10 | 97* | 5 | 1 | 104* | 0
Cc1ccc(S(=O)(=O)N=N/C=C2\C=CC=CN2O)cc1 | x | 9 | 11 | -5 | x | 0 | x | x
Nc1ccn(C2C=CC(CO)O2)c(=O)n1 (stereo not given) | x | x | x | -2 | x | x | x | x
COc1ccc2[nH]c(O)c(N=NC(=N)N)c2c1 | 1 | -18 | x | 14* | -2 | -1 | 3 | 0
CC(C)=CCOc1ccc([C@@H]2COc3c(ccc4c3C=CC(C)(C)O4)C2)c(O)c1 | 0 | 17 | x | 19* | 0 | 1 | 18* | 22*
O=C(/C=C/c1ccc(Cl)c([N+](=O)[O-])c1)Nc1ccc(NC(=O)c2ccco2)cc1 | x | 10 | 13 | -3 | 3 | 0 | x | x
COc1cccc(C(=O)Nc2cccc(C(=O)NCC(C)C)c2)c1 | 0 | 9 | x | 4 | -6 | 0 | x | x
COc1ccc(Nc2oc(-c3ccc(OC)cc3)nc2C#N)cc1 | 0 | 11 | 24 | 1 | 0 | -1 | x | x
CCCCc1ccc(NC(=O)c2ccc(N(C)S(C)(=O)=O)cc2)cc1 | 0 | 15 | -7 | 36* | 3 | 5 | 115* | -1
Cc1ccc2nc(SCC(=O)NCc3ccc(F)cc3)nc(=O)n2c1 | 0 | -5 | 8 | 18* | -13 | -1 | 3 | 0
CCc1nc2sc(C#N)c(N)c2c2c1CCCC2 | 0 | -13 | x | 42* | 1 | 4 | 57* | -1
Cc1ccc(S(=O)(=O)N2CCOCC2)cc1NC(=O)Nc1ccc([N+](=O)[O-])cc1 | 0 | 4 | -30 | -5 | x | -1 | x | x
COc1ccc(/C=C(/NC(=O)c2ccccc2)C(=O)NC2CCS(=O)(=O)C2)cc1 (stereo not given) | 0 | -3 | -9 | x | -2 | 0 | 1 | 0
COc1c(/C=N/NC(=O)[C@H]2C[C@@H]2c2ccccc2)c(CCN(C)C(C)=O)cc2c1OCO2 | 0 | 5 | 0 | 1 | -8 | -2 | x | x

Compound activity (PubChem BioAssay)
